Measurements as given in ChEMBL document CHEMBL4699489, “Optimized Opioid-Neurotensin Multitarget Peptides: From Design to Structure-Activity Relationship Studies” (J Med Chem, 2020).
pEC50, pKi: −log10 of the molar value. Active and inactive are the calls of the source. Numbered stars: 1 amine (or outer) side, 2 acyl side, 3 side chain; on linkers, the order of the positions; unused ones are H or OH. Square brackets hold non-standard residues; d marks the D form. Peptide text beside a SMILES is read from it. X1 = O=C1[C@@H](N[*:1])Cc2ccccc2CN1CCC(=O)[*:2]; X2 = O=C([C@@H]1Cc2cc(O)ccc2CN1[*:1])[*:2]; Dmt = Cc1cc(O)cc(C)c1C[C@H](N)C(=O)O; β3hR = N=C(N)NCCC[C@H](N)CC(=O)O; Tle = CC(C)(C)[C@H](N)C(=O)O

Assays:
[1] = target: Neurotensin receptor type 2 (Homo sapiens, UniProt O95665); experiment: Displacement of [125I]-neurotensin from human recombinant NTS2 stably expressed in human 1321N1 cell membranes incubated for 60 mins by gamma counter method
Neurotensin receptor type 2, sequence (O95665 whole entry): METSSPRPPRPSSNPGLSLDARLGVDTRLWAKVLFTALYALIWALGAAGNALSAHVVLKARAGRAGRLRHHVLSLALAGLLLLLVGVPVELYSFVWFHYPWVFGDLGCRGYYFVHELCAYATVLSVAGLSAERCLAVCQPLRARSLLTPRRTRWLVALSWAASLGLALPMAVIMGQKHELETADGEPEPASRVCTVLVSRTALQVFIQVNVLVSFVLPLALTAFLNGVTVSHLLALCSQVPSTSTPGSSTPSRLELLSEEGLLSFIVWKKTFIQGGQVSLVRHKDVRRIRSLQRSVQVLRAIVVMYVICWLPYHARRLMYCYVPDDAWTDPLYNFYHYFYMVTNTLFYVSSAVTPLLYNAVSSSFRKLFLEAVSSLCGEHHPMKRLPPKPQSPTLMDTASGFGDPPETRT

[2] = target: T1, Delta-type opioid receptor (Homo sapiens, UniProt P41143); experiment: Agonist activity at human DOR stably expressed in CHO cell membranes assessed as stimulation of [35S]-GTPgammaS binding incubated for 1 hr by liquid scintillation counting assay; format: functional
T1 sequence (P41143 whole entry): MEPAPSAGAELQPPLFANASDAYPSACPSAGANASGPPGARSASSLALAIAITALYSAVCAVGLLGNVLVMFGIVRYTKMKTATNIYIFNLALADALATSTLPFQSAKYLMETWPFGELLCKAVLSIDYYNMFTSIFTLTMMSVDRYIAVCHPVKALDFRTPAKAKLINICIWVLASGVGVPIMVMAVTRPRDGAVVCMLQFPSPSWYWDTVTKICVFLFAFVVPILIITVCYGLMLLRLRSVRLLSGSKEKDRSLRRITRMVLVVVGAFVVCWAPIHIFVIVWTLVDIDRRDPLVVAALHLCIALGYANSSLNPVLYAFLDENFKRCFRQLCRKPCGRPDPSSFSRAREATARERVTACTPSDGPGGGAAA
Procedure, shortened: (§1)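 Membranes from CHO cells stably expressing hMOR, hDOR or hKOR, prepared in 20 mM HEPES, 10 mM MgCl2, 100 mM NaCl, pH 7.4. Membranes (5–10 μg) incubated with 0.05 nM [35S]GTPγS, 10 μM GDP and graded peptide concentrations, 60 min at 25 °C. Nonspecific binding with 10 μM GTPγS, basal without ligand. GF/B filtration, scintillation counting. EC50 and Emax by nonlinear regression; Emax relative to DAMGO, DPDPE or U69,593. Duplicate, three independent experiments.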

[3] = target: T2, Mu-type opioid receptor (Homo sapiens, UniProt P35372); experiment: Agonist activity at human MOR expressed in human U2OS cells assessed as increase in beta arrestin2 recruitment incubated for 90 mins by pathhunter beta-arrestin assay relative to DAMGO; format: cell-based; settings: filed as partial agonist
T2 sequence (P35372 whole entry): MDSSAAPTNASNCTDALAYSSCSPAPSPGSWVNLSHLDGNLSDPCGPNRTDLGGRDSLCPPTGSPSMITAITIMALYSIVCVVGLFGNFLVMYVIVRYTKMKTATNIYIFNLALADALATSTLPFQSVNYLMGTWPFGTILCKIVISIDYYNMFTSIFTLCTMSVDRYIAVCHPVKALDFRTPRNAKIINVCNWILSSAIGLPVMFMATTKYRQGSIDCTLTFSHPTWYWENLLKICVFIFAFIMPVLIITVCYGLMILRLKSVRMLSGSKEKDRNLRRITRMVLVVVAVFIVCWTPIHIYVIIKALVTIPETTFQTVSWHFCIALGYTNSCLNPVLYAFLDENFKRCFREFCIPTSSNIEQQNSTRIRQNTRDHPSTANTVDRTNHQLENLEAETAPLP
Procedure, shortened: (§2)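 U2OS cells stably coexpressing hMOR and enzyme acceptor-tagged β-arrestin-2, seeded at 5000 cells/well and kept 24 h at 37 °C. Graded peptide concentrations in PBS added for 90 min at 37 °C, then detection mix for 60 min at room temperature. Chemiluminescence read-out. EC50 and Emax (relative to DAMGO) by nonlinear regression. Duplicate, three independent experiments.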

[4] = target: T3, Kappa-type opioid receptor (Homo sapiens, UniProt P41145); experiment: Agonist activity at human KOR stably expressed in CHO cell membranes assessed as stimulation of [35S]-GTPgammaS binding incubated for 1 hr by liquid scintillation counting assay relative to U69593; format: functional; settings: time 60.0 min; procedure, shortened: as §1
T3 sequence (P41145 whole entry): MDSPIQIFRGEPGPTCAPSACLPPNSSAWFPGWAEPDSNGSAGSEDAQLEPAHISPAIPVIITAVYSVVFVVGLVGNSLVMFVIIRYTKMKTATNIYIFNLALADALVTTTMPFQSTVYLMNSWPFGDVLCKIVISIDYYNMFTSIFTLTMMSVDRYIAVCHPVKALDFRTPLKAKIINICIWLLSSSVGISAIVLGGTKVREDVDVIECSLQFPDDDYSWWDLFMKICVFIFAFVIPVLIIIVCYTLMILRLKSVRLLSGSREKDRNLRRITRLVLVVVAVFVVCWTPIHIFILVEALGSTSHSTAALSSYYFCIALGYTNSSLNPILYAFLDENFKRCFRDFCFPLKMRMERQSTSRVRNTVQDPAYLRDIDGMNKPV

[5] = target: T1, Delta-type opioid receptor; experiment: Displacement of [3H]-Diprenorphine from recombinant human delta opioid receptor expressed in CHO cell membrane incubated for 60 mins by liquid scintillation counting method; format: cell membranes
Procedure, shortened: (§3)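 Membranes from CHO-hMOR, -hDOR or -hKOR cells, homogenized and washed in 50 mM Tris-HCl pH 7.4. Membranes (15–20 μg) incubated with [3H]DAMGO (MOR), [3H]diprenorphine (DOR) or [3H]U69,593 (KOR) plus graded peptide, 60 min at 25 °C. Nonspecific binding with 1–10 μM of the unlabelled ligand. GF/C filtration, scintillation counting. Ki by Cheng–Prusoff. Duplicate, three independent experiments.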

[6] = target: T3, Kappa-type opioid receptor; experiment: Displacement of [3H]-U69593 from recombinant human kappa opioid receptor expressed in CHO cell membrane incubated for 60 mins by liquid scintillation counting method; format: cell membranes; procedure, shortened: as §3
[7] = system: Mus musculus; experiment: Antinociceptive activity in CD-1 mouse model of thermal-induced nociception assessed as maximum possible effect at 2.64 uM/kg, sc measured at 1 hr interval for 2 to 7 hrs by tail-flick test; format: functional; settings: dose 2.64 µmol/kg; time hrs 2-7
Procedure, shortened: (§4)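 Male CD-1 mice, 30–35 g, 8 weeks old, 5–6 per group, each mouse tested once. Peptide or saline given sc. Radiant-heat tail-flick latency measured before dosing and at 15 min, 30 min, hourly to 8 h, and at 24 h, with a 10 s cutoff. %MPE = [(test latency − basal latency)/(cutoff − basal latency)] × 100. Two-way ANOVA with Bonferroni post hoc test, P < 0.05.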

[8] = system: Mus musculus; experiment: Antinociceptive activity in CD-1 mouse model of thermal-induced nociception assessed as increase in tail withdrawal latency at 2.64 umol/kg, sc measured up to 8 hrs by tail-flick test; format: functional, organism-based; settings: dose 2.64 µmol/kg, time hrs <=8; procedure, shortened: as §4
[9] = target: T2, Mu-type opioid receptor; experiment: Agonist activity at human MOR stably expressed in CHO cell membranes assessed as stimulation of [35S]-GTPgammaS binding incubated for 1 hr by liquid scintillation counting assay; format: functional; procedure, shortened: as §1
[10] = target: T2, Mu-type opioid receptor; experiment: Agonist activity at human MOR expressed in human U2OS cells assessed as increase in beta arrestin2 recruitment incubated for 90 mins by pathhunter beta-arrestin assay; format: cell-based; procedure, shortened: as §2
[11] = target: T4, Neurotensin receptor type 1 (Homo sapiens, UniProt P30989); experiment: Agonist activity at human NTS1 expressed in HEK293 cells co-expressing Galphaq/RlucII/GFP10-Ggamma1/Gbeta1 assessed as increase in Galphaq activation incubated for 10 mins in presence of coelenterazine 400A by BRET assay; format: cell-based
T4 sequence (P30989 whole entry): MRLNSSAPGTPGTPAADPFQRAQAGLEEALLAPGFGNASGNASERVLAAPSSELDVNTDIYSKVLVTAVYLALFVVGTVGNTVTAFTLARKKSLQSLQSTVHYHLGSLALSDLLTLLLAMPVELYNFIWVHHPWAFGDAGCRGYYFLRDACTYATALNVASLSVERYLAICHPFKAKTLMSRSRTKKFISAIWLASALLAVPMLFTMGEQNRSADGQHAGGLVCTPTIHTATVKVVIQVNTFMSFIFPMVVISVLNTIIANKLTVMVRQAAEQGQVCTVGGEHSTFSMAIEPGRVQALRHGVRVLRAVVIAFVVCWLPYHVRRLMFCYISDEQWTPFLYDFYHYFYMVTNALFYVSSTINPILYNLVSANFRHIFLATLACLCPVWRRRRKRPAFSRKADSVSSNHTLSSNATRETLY

[12] = target: T4, Neurotensin receptor type 1; experiment: Agonist activity at human NTS1 expressed in HEK293 cells co-expressing Galphaq/RlucII/GFP10-Ggamma1/Gbeta1 assessed as increase in Gq activation incubated for 10 mins in presence of coelenterazine 400A by BRET assay relative to NT (8-13); format: cell-based
[13] = target: T4, Neurotensin receptor type 1; experiment: Displacement of [125I]-neurotensin from human recombinant NTS1 stably expressed in CHO-K1 cell membranes incubated for 60 mins by gamma counter method
[14] = target: T2, Mu-type opioid receptor; experiment: Displacement of [3H]-DAMGO from recombinant human mu opioid receptor expressed in CHO cell membrane incubated for 60 mins by liquid scintillation counting method; format: cell membranes; procedure, shortened: as §3
[15] = target: T2, Mu-type opioid receptor; experiment: Agonist activity at human MOR expressed in CHO cell membranes assessed as stimulation of [35S]-GTPgammaS binding incubated for 1 hr by liquid scintillation counting assay relative to DAMGO; format: functional; settings: time 60.0 min; procedure, shortened: as §1
[16] = target: T3, Kappa-type opioid receptor; experiment: Agonist activity at human KOR stably expressed in CHO cell membranes assessed as stimulation of [35S]-GTPgammaS binding incubated for 1 hr by liquid scintillation counting assay; format: functional; procedure, shortened: as §1
[17] = target: T1, Delta-type opioid receptor; experiment: Agonist activity at human DOR stably expressed in CHO cell membranes assessed as stimulation of [35S]-GTPgammaS binding incubated for 1 hr by liquid scintillation counting assay relative to DPDPE; format: functional; settings: time 60.0 min; procedure, shortened: as §1
[18] = target: T4, Neurotensin receptor type 1; experiment: […], ratio of compound EC50 to NT(8-13) EC50 for agonist activity at human NTS1 expressed in HEK293 cells co-expressing Galphaq/RlucII/GFP10-Ggamma1/Gbeta1 assessed as increase in Gq activation incubated for 10 mins in presence of coelenterazine 400A by measuring fold value by BRET assay; format: cell-based; settings: hek293, 10 min
[19] = target: T2, Mu-type opioid receptor; experiment: Potency index, ratio of PK20 Ki to test compound Ki for displacement of [3H]-DAMGO from recombinant human mu opioid receptor expressed in CHO cell membranes
[20] = system: Mus musculus; experiment: Antinociceptive activity in CD-1 mouse model of thermal-induced nociception assessed as maximum possible effect at 5.52 umol/kg, sc measured at 1 hr interval for 2 to 3 hrs by tail-flick test; format: functional; settings: dose 5.52 µmol/kg; time hrs 2-3; procedure, shortened: as §4
[21] = system: Mus musculus; experiment: Antinociceptive activity in CD-1 mouse model of thermal-induced nociception assessed as increase in tail withdrawal latency at 5.52 umol/kg, sc measured after 3 hrs by tail-flick test; format: functional, organism-based; settings: dose 5.52 µmol/kg, time hrs >=3; procedure, shortened: as §4
[22] = system: Mus musculus; experiment: Antinociceptive activity in CD-1 mouse model of thermal-induced nociception assessed as maximum possible effect at 1.82 umol/kg, sc measured at 1 hr by tail-flick test; format: functional; settings: dose 1.82 µmol/kg
[23] = system: Mus musculus; experiment: Antinociceptive activity in CD-1 mouse model of thermal-induced nociception assessed as increase in tail withdrawal latency 1.82 umol/kg, sc measured after 2 to 24 hrs by tail-flick test; format: functional, organism-based; settings: dose 1.82 µmol/kg, time hrs 2-24; procedure, shortened: as §4

Structure (SMILES) | pKi [1] | pEC50 [2] | Emax [3] | Emax ([4]; filed as partial agonist) | pKi [5] | pKi [6] | pEC50 [9] | pEC50 [10] | pEC50 [11] | Emax [12] | pKi [13] | pKi [14] | Emax ([15]; filed as agonist) | pEC50 [16] | Emax ([17]; filed as agonist) | Emax [4] | Ratio Ki [19] | further results
Cc1cc(O)cc(C)c1C[C@H](NC(=O)[C@@H]1CCCN1C(=O)[C@H](CCCNC(=N)N)NC(=O)C[C@H](CCCNC(=N)N)NC(=O)CCN1Cc2ccccc2C[C@H](NC(=O)[C@@H](CCCNC(=N)N)NC(=O)[C@@H](N)Cc2c(C)cc(O)cc2C)C1=O)C(=O)N[C@H](C(=O)N[C@@H](CC(C)C)C(=O)O)C(C)(C)C (H-[Dmt][dR][X1][β3hR]RP[Dmt][Tle]L-OH) | 11.52 | 6.52 | 68% | 46% | 7.00 | 7.55 | 7.54 | 5.97 | 9.07 | 114% | 8.40 | 8.76 | 94% | 6.80 | 99% |  |  | MPE [7]: >=80%; Activity [8]: Active
Cc1cc(O)cc(C)c1C[C@H](N)C(=O)N[C@H](CCCNC(=N)N)C(=O)N[C@H]1Cc2ccccc2CN(CCC(=O)N[C@@H](CCCNC(=N)N)C(=O)N[C@@H](CCCNC(=N)N)C(=O)N2CCC[C@H]2C(=O)N2Cc3ccc(O)cc3C[C@H]2C(=O)N[C@H](C(=O)N[C@@H](CC(C)C)C(=O)O)C(C)(C)C)C1=O (H-[Dmt][dR][X1]RRP[X2][Tle]L-OH) | 8.76 | 6.64 | 67% |  | 6.98 | 7.65 | 8.34 | 6.03 | 5.72 | 74% | 5.33 | 8.78 | 98% | 6.40 | 97% | 20% | 2 | Ratio EC50 [18]: 13000
Cc1cc(O)cc(C)c1C[C@H](N)C(=O)N[C@H](CCCCN)C(=O)N[C@@H](Cc1ccccc1)C(=O)N[C@@H](Cc1ccccc1)C(=O)N[C@@H](CCCCN)C(=O)N[C@@H](CCCCN)C(=O)N1CCC[C@H]1C(=O)N[C@@H](Cc1ccccc1)C(=O)N[C@H](C(=O)N[C@@H](CC(C)C)C(=O)O)C(C)(C)C (H-[Dmt][dK]FFKKPF[Tle]L-OH) | 7.53 | 6.32 | 69% | 65% | 7.33 | 7.47 | 7.88 | 6.02 | 7.72 | 101% | 6.73 | 8.38 |  | 7.33 |  |  |  | MPE [20]: 80%; Activity [21]: inactive; Emax ([15]; filed as partial agonist): 91%; Emax ([17]; filed as partial agonist): 78%
Cc1cc(O)cc(C)c1C[C@H](NC(=O)[C@@H]1CCCN1C(=O)[C@H](CCCCN)NC(=O)[C@H](CCCCN)NC(=O)CCN1Cc2ccccc2C[C@H](NC(=O)[C@@H](CCCNC(=N)N)NC(=O)[C@@H](N)Cc2c(C)cc(O)cc2C)C1=O)C(=O)N[C@H](C(=O)N[C@@H](CC(C)C)C(=O)O)C(C)(C)C (H-[Dmt][dR][X1]KKP[Dmt][Tle]L-OH) | 9.80 | 6.05 | 62% |  | 6.56 | 6.86 | 7.31 | 5.71 | 8.41 | 109% | 7.89 | 8.15 | 95% | 5.80 | 60% | 22% | 2 | 
Cc1cc(O)cc(C)c1C[C@H](N)C(=O)N[C@H](CCCNC(=N)N)C(=O)N[C@H]1Cc2ccccc2CN(CCC(N)=O)C1=O |  | 8.90 | 107% |  | 8.82 | 7.78 |  | 8.26 |  |  |  | 9.85 | 100% | < 5.00 | 104% |  |  | MPE [22]: 80%; Activity [23]: inactive
Cc1cc(O)cc(C)c1C[C@H](NC(=O)[C@@H]1CCCN1C(=O)[C@H](CCCNC(=N)N)NC(=O)[C@H](CCCNC(=N)N)NC(=O)CCN1Cc2ccccc2C[C@H](NC(=O)[C@@H](CCCNC(=N)N)NC(=O)[C@@H](N)Cc2c(C)cc(O)cc2C)C1=O)C(=O)N[C@H](C(=O)N[C@@H](CC(C)C)C(=O)O)C(C)(C)C (H-[Dmt][dR][X1]RRP[Dmt][Tle]L-OH) | 10.52 | 6.50 | 79% |  | 6.80 | 6.99 | 8.04 | 5.94 | 8.89 | 101% | 9.11 | 8.95 | 96% | 6.38 | 91% | 37% | 2 | 
